Assay results published in PMC11253873 (RSC Medicinal Chemistry, 2024).
Values after ≈ are worked out from the molar mass of the structure shown. Values joined by “and” are separate entries in the source; they are usually repeats but may differ in a detail not shown here. Equal values may be shown once.

How the values were obtained:
HepG2 cells = experiment: HepG2 cell inhibition; type: cell-based; conditions: Homo sapiens, HepG2, 24 h, read-out: HepG2 IC50
[1] = system: had1 mutant Pf strain (E1-C12); experiment: Growth inhibition of fosmidomycin-resistant had1 mutant P. falciparum; type: cell-based, Plasmodium falciparum; conditions: had1 mutant versus wild type 3D7
In short: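 Asynchronous cultures of wild-type 3D7 and fosmidomycin-resistant had1 strain E1-C12 are kept at 2% hematocrit in supplemented RPMI-1640 with 0.5% Albumax, under 5% O2/5% CO2/90% N2 at 37 °C. Parasites are diluted to 0.5% parasitemia and exposed to 1.2 nM–492.4 μM test compound from the start. After 3 days, DNA is read with PicoGreen (ex 485/em 528 nm). IC50 comes from a 4-parameter nonlinear fit. Technical duplicates, biological triplicate.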

Mtb H37Rv = experiment: microbe, parasite or virus in culture; type: cell-based, Mycobacterium tuberculosis; conditions: Mycobacterium tuberculosis, H37RV, 336 h, read-out: Mtb MIC
[2] = system: MEP pathway in P. falciparum parasites; experiment: IPP rescue of inhibitor-treated P. falciparum; type: cell-based, Plasmodium falciparum; conditions: 125 μM IPP added to media
In short: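 The rescue format is the standard 3-day growth assay with 125 μM IPP present throughout. Parasites are at 0.5% parasitemia and 2% hematocrit in supplemented RPMI-1640/Albumax, under 5% O2/5% CO2/90% N2 at 37 °C, with 1.2 nM–492.4 μM test compound. Growth is measured as PicoGreen DNA fluorescence and fitted to a 4-parameter dose–response curve. Technical duplicates, biological triplicate.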

## COc1ccc(C(C)ON(CCC(c2ccc(Cl)c(Cl)c2)P(=O)(OCOC(=O)C(C)(C)C)OCOC(=O)C(C)(C)C)C(C)=O)cc1 (stereo not shown) [Compound 7l, ({[1-(3,4-Dichlorophenyl)-3-{N-[1-(4-methoxyphenyl)ethoxy]acetamido}propyl]({[(2,2-dimethylpropanoyl)oxy]methoxy})phosphoryl}oxy)methyl 2,2-dimethylpropanoate]
HepG2 cells
  IC50: > 100 µg/mL and > 140 µM
[1]
  cross resistance of fosmidomycin-resistant had1 mutant Pf strain: displayed increased resistance
Mtb H37Rv
  MIC: 4.6 µg/mL (≈ 6.53 µM)
[2]
  IPP rescue of growth of drug-treated P. falciparum parasites: rescues the growth
